Source: ChEMBL document CHEMBL1153486, “Discovery of a class of potent gap-junction modifiers as novel antiarrhythmic agents” (Bioorg Med Chem Lett, 2009)
Active and inactive are the calls of the source. No cut-off for these calls is given here.

How the values were obtained:
Mus musculus [1] = assay: Antiarrhythmic activity in calcium chloride-induced mouse arrhythmia model assessed as prolongation of time to conduct cardiac block at 10 pmol/kg, iv relative to control; format: functional, Heart
Method in brief: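 Mice received an intravenous infusion of CaCl2 after IV test compound. The read-out was time to cardiac conduction block, expressed as percent increase over control. Values are means of at least three experiments with standard deviation.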

[2] = Tmax in CD1 mouse at 5 mg/kg, po; format: ADME, organism-based; parameters: dose 5 mg/kg, route oral; conditions: in vivo
Method in brief: (§1)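 CD-1 mice were dosed IV at a nominal 1 mg/kg (actual 0.77 mg/kg or 1.6 mg/kg for some compounds) and PO at 5 mg/kg. Parameters were derived from mean drug concentration, N = 3 animals/time point.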

[3] = Volume of distribution at steady state in CD1 mouse at 1 mg/kg, iv; format: ADME, organism-based; parameters: dose 1 mg/kg, route intravenous; conditions: in vivo, read-out: Vdss; method in brief: as §1
[4] = Clearance in CD1 mouse at 1 mg/kg, iv; format: ADME, organism-based; parameters: dose 1 mg/kg, route intravenous; conditions: in vivo; method in brief: as §1
[5] = Inhibition of CYP450; format: ADME
[6] = Cmax in CD1 mouse at 5 mg/kg, po; format: ADME, organism-based; parameters: dose 5 mg/kg, route oral; conditions: in vivo; method in brief: as §1
[7] = Stability in rat plasma after 3 hrs; format: ADME, cell-free; conditions: read-out: Stability
Method in brief: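 Rat plasma incubation for 3 h; stability reported as percent of compound remaining.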

Mus musculus [8] = assay: Antiarrhythmic activity in calcium chloride-induced mouse arrhythmia model assessed as prolongation of time to conduct cardiac block at 1 to 30 mg/kg, po relative to control; format: functional, organism-based; conditions: Heart
Method in brief: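 Compounds were given orally at 1–30 mg/kg to mice, which then received an intravenous CaCl2 infusion. The read-out was prolongation of time to conduction block versus control.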

[9] = Oral bioavailability in CD1 mouse at 5 mg/kg; format: ADME, organism-based; conditions: in vivo; method in brief: as §1
[10] = Metabolic stability in human liver microsomes assessed as half life; format: ADME, Microsome
[11] = biological target: Voltage-gated inwardly rectifying potassium channel KCNH2 (Homo sapiens, UniProt Q12809); assay: Inhibition of human ERG
[12] = Half life in CD1 mouse at 5 mg/kg, po; format: ADME, organism-based; parameters: dose 5 mg/kg, route oral; conditions: in vivo; method in brief: as §1
[13] = Half life in CD1 mouse at 1 mg/kg, iv; format: ADME, organism-based; parameters: dose 1 mg/kg, route intravenous; conditions: in vivo; method in brief: as §1
[14] = AUC in CD1 mouse at 5 mg/kg, po; format: ADME, organism-based; parameters: dose 5 mg/kg, route oral; conditions: plasma; method in brief: as §1
[15] = Metabolic stability in rat liver microsomes assessed as half life; format: ADME, Microsome
[16] = Tmax in dog at 5 mg/kg, po; format: ADME, organism-based, Canis lupus familiaris; parameters: dose 5 mg/kg, route oral; conditions: in vivo
Canis familiaris [17] = assay: Half life in dog at 1 mg/kg, iv; format: ADME, organism-based, Canis lupus familiaris; parameters: dose 1 mg/kg, route intravenous; conditions: in vivo
Method in brief: (§2)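 Dogs were dosed IV at 1 mg/kg and PO at 5 mg/kg; one compound was given 2.3 mg/kg IV and 7.8 mg/kg oral. Values are means of at least three animals, or two animals where no SD is given.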

Canis familiaris [18] = assay: Volume of distribution at steady state in dog at 1 mg/kg, iv; format: ADME, organism-based, Canis lupus familiaris; parameters: dose 1 mg/kg, route intravenous; conditions: in vivo; method in brief: as §2
[19] = Tmax in CD1 mouse at 0.77 mg/kg, po; format: ADME, organism-based; parameters: dose 0.77 mg/kg, route oral; conditions: in vivo
[20] = Half life in CD1 mouse at 0.77 mg/kg, po; format: ADME, organism-based; parameters: dose 0.77 mg/kg, route oral; conditions: in vivo
[21] = Cmax in CD1 mouse at 0.77 mg/kg, po; format: ADME, organism-based; parameters: dose 0.77 mg/kg, route oral; conditions: in vivo
[22] = Volume of distribution at steady state in CD1 mouse at 0.77 mg/kg, iv; format: ADME, organism-based; parameters: dose 0.77 mg/kg, route intravenous; conditions: in vivo, read-out: Vdss; method in brief: as §1
Mus musculus [23] = assay: Oral bioavailability in CD1 mouse at 0.77 mg/kg; format: ADME, organism-based; conditions: in vivo
[24] = Half life in CD1 mouse at 0.77 mg/kg, iv; format: ADME, organism-based; parameters: dose 0.77 mg/kg, route intravenous; conditions: in vivo; method in brief: as §1
[25] = Oral bioavailability in dog at 5 mg/kg; format: ADME, organism-based, Canis lupus familiaris; conditions: in vivo; method in brief: as §2
Mus musculus [26] = assay: Antiarrhythmic activity in calcium chloride-induced mouse arrhythmia model assessed as prolongation of time to conduct cardiac block at 20 pmol/kg, iv relative to control; format: functional, Heart
Method in brief: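 A medium-throughput IV screen in the mouse CaCl2 infusion arrhythmia model (n = 7–11). Time to conduction block was expressed as percent of saline control.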

Mus musculus [27] = assay: AUC in CD1 mouse at 5 mg/kg, po; conditions: in vivo
[28] = AUC in dog at 5 mg/kg, po; format: ADME, organism-based, Canis lupus familiaris; parameters: dose 5 mg/kg, route oral; conditions: plasma; method in brief: as §2
[29] = Cmax in dog at 5 mg/kg, po; format: ADME, organism-based, Canis lupus familiaris; parameters: dose 5 mg/kg, route oral; conditions: in vivo; method in brief: as §2
[30] = Half life in dog at 5 mg/kg, po; format: ADME, organism-based, Canis lupus familiaris; parameters: dose 5 mg/kg, route oral; conditions: in vivo; method in brief: as §2

Voltage-gated inwardly rectifying potassium channel KCNH2, sequence (Q12809 whole entry): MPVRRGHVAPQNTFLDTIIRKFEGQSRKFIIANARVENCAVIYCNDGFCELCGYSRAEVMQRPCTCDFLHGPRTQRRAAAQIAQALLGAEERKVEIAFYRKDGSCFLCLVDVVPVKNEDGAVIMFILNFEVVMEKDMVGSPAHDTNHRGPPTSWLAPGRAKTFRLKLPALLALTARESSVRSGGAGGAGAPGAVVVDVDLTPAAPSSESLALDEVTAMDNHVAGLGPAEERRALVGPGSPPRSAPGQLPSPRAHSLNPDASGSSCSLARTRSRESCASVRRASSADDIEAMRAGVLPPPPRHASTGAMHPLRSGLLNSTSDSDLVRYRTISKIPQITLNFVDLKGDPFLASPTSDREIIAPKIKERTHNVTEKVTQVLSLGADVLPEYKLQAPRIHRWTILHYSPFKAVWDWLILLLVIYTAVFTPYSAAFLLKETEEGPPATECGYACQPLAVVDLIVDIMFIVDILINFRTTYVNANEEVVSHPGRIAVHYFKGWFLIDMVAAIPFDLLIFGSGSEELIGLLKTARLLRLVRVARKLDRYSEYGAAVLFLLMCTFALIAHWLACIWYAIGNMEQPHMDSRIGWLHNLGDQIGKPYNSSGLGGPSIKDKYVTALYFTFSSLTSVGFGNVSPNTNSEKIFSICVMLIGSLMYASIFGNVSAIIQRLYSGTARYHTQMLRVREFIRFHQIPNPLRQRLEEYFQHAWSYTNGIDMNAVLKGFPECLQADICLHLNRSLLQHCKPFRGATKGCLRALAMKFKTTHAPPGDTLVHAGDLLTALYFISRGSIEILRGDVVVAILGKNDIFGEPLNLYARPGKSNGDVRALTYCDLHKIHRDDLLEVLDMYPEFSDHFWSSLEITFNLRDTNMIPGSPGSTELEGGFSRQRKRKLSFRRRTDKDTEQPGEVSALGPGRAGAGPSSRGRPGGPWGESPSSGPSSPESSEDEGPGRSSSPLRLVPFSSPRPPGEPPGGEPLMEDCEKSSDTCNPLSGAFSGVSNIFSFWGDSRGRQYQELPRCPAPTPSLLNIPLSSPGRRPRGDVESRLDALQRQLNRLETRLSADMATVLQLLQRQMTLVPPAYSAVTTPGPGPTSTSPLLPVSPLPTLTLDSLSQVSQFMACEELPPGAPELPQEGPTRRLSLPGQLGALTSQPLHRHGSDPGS

NCC(=O)N1C[C@H](NC(=O)c2ccccc2)C[C@H]1C(=O)NC1CC1
Activity (Mus musculus [1]): 196% | Tmax [2]: 0.25 h | Vd [3]: 0.6 L/kg | clearance [4]: 20 mL/min/kg | Activity [5]: Not Active | Cmax [6]: 87 ng/mL | remaining at 3 h [7]: 96% | Activity (Mus musculus [8]): Active | bioavailability [9]: 7% | half-life [10]: > 0.5 h | Activity [11]: Not Active | half-life [12]: 1.2 h | half-life [13]: 2.1 h | AUC [14]: 305 ng·h/mL | half-life [15]: > 0.5 h

CC(C)NC(=O)[C@@H]1C[C@@H](NC(=O)c2ccccc2)CN1C(=O)CN
Activity (Mus musculus [1]): 162% | Tmax [2]: 0.25 h | Vd [3]: 2 L/kg | clearance [4]: 58 mL/min/kg | Activity [5]: Not Active | Cmax [6]: 44 ng/mL | remaining at 3 h [7]: 100% | Activity (Mus musculus [8]): Active | bioavailability [9]: 6% | half-life [10]: > 0.5 h | Activity [11]: Not Active | half-life [12]: 1.6 h | half-life [13]: 0.9 h | AUC [14]: 90 ng·h/mL | half-life [15]: > 0.5 h

CCNC(=O)[C@@H]1C[C@@H](NC(=O)c2ccccc2)CN1C(=O)CN
Activity (Mus musculus [1]): 137.2% | remaining at 3 h [7]: 100%

CC(C)(C)NC(=O)[C@@H]1C[C@@H](NC(=O)c2ccccc2)CN1C(=O)CN
Activity (Mus musculus [1]): 135.7% | remaining at 3 h [7]: 99%

NCC(=O)N1C[C@H](NC(=O)c2ccccc2)C[C@H]1C(=O)O [DANEGAPTIDE]
Activity (Mus musculus [1]): 206.6% | Tmax [16]: 1.1 h | t1/2 (Canis familiaris [17]): 6.3 h | Vdss (Canis familiaris [18]): 8 L/kg | remaining at 3 h [7]: 93% | Tmax [19]: 0.5 h | half-life [20]: 1.9 h | Cmax [21]: 26 ng/mL | Vd [22]: 2.7 L/kg | F (Mus musculus [23]): 6% | half-life [24]: 1.6 h | bioavailability [25]: 14% | Activity (Mus musculus [26]): 149.8% | AUC (Mus musculus [27]): 73 ng·h/mL | AUC [28]: 4790 ng·h/mL | Cmax [29]: 799 ng/mL | half-life [30]: 4 h

NCC(=O)N1C[C@H](NC(=O)c2ccccc2)C[C@H]1C(=O)N[C@@H]1CCOC1
Activity (Mus musculus [1]): 143.5% | remaining at 3 h [7]: 100%

NCC(=O)N1C[C@H](NC(=O)c2ccccc2)C[C@H]1C(=O)NC1CCCC1
Activity (Mus musculus [1]): 110.6% | remaining at 3 h [7]: 90%

CC(C)[C@@H](C)NC(=O)[C@@H]1C[C@@H](NC(=O)c2ccccc2)CN1C(=O)CN
Activity (Mus musculus [1]): 120.1% | remaining at 3 h [7]: 89%

COC(=O)[C@@H]1C[C@@H](NC(=O)c2ccccc2)CN1C(=O)CNC(=O)OC(C)(C)C
Activity (Mus musculus [1]): 166.3% | remaining at 3 h [7]: 0%
